# Results reported in ChEMBL document CHEMBL1250488, “Structural and functional basis of resistance to neuraminidase inhibitors of influenza B viruses” (J Med Chem, 2010).
# Key:
# [1] = Inhibition of Influenza B virus (B/Perth/211/2001) recombinant neuraminidase E197 mutant expressed in Sf21 insect cells after 60 mins by MUNANA based assay
# Procedure, shortened: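 The enzyme source was virus grown in cell culture and solubilized in 1% CHAPS (final), then titrated to give similar fluorescence. Inhibitor (serial log10 dilutions in water, 0.01–10000 nM; one inhibitor 0.01–10000 μM) was added together with 100 μM MUNANA, with no preincubation. Fluorescence was read every minute for 60 min without stop solution. […] Duplicates.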
# [2] = Inhibition of Influenza B virus (B/Perth/211/2001) recombinant neuraminidase E197 mutant expressed in Sf21 insect cells preincubated for 30 mins measured after 60 mins by MUNANA based assay
# Procedure, shortened: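 Virus detergent extract (1% CHAPS final, titrated to similar fluorescence) was preincubated for 30 min with inhibitor (serial log10 dilutions in water, 0.01–10000 nM; one inhibitor 0.01–10000 μM). 100 μM MUNANA was then added and fluorescence read every minute for 60 min without stop solution. […] Duplicates.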
Structure (SMILES),IC50 [1],Ki [1],IC50 [2],Ki [2]
O=C(O)C1(F)O[C@H]([C@H](O)[C@H](O)CO)[C@H](O)[C@@H](O)C1F (some centres not stated),19400 nM,–,–,–
CCOC(=O)C1=C[C@@H](OC(CC)CC)[C@H](NC(C)=O)[C@@H](N)C1 [OSELTAMIVIR],660 nM,84 nM,–,–
CCC(CC)[C@H](NC(C)=O)[C@@H]1[C@H](O)[C@@H](C(=O)O)C[C@H]1NC(=N)N [PERAMIVIR ANHYDROUS],75.2 nM,8.3 nM,41.5 nM,8.2 nM
